Consider 7 compounds from PubChem BioAssay.

Calls of active or inactive are those of the source.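 How the source made its calls, unless noted: active means visually confirmed hit in the image check and inhibition above 20%; inconclusive means visually confirmed hit but inhibition not above 20%; inactive means no visual hit in the image check.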

Assay [1] in a line: inhibitors of TNFa-induced NFkB p65 translocation, primary screen, imaging, HUVEC, MLSMR starter and 10KST1 sets (AID 438;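 active means inhibition above 20% together with a positive visual image hit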;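 further: compound added about 3h40 before a 20 min TNFalpha stimulation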;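 on inhibition: signal is the nuclear over cytoplasmic p65 intensity ratio per well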). Particulars: HUVEC TNFa-induced p65 nuclear translocation; cell count: measured here: nuclei count (cytotoxicity indicator), at 2.08 µM; inhibition: at 2 µM, stronger effect = higher value, 0% TNFa-plus-vehicle, 100% no-TNFa wells.
Assay [2] in a line: endothelial E-selectin expression blockers – imaging, HUVEC, immunofluorescence, MLSMR starter and 10KST1 sets, primary screen (AID 487).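 On inhibition: signal is fraction of cell area covered by stained E-selectin grains.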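 On nuclei count: 100% = median nuclei count of all wells on the same plate.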 As to conditions: HUVEC TNFalpha-induced E-selectin immunofluorescence imaging, at 2 µM; inhibition: stronger effect = higher value; nuclei count: measured here: cell number, toxicity.
The nature of assay [3]: Primary imaging screen for DUSP6 inhibitors that restore phospho-Erk in transfected HeLa cells, chemical complementation (AID 609;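 active means compounds giving at least 50% inhibition in the cell-based MKP-3 phosphatase rescue imaging test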;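 on inhibition: phospho-Erk level distribution per well compared with pooled transfected vehicle control wells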). Particulars: HeLa MKP-3 transfected, phospho-Erk imaging KS statistic, at 10 µM, cells stimulated with TPA for 15 min.
In assay [4] the target is Dual specificity protein phosphatase 6 (Homo sapiens) (UniProt Q16828). The description is as above. Particulars: HeLa MKP-3 transfected, phospho-Erk imaging KS statistic; at 10 µM; stronger effect = higher value; cells stimulated with TPA for 15 min.
Sequence of Dual specificity protein phosphatase 6 (Homo sapiens) (Q16828 whole entry, looked up): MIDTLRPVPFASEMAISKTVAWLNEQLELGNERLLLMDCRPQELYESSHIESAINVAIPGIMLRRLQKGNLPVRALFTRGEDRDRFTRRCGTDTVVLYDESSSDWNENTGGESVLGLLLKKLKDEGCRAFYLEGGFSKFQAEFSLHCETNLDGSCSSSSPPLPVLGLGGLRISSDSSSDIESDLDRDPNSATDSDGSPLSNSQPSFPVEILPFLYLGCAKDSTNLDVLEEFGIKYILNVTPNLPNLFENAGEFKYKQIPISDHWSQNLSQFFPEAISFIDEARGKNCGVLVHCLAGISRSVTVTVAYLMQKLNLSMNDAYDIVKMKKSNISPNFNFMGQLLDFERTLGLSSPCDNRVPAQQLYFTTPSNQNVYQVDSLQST
Assay [5] has as its target Voltage-gated potassium channel subunit beta-2 (Rattus norvegicus) (UniProt P62483). The assay is described as follows: inhibitors of rat Kvbeta2 reductase activity – biochemical, NADPH fluorescence, primary screen (AID 622;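 active means fluorescence slope higher than the sample average by over 3 SD, cut at about -0.22 in these data, passing the limit was not always enough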;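 further: slope of raw intensity against log time taken from 70 to 1610 s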). As to conditions: recombinant KvBeta, 4-cyanobenzaldehyde reduction, at 10 µM, stronger effect = higher value.
Assay [6] has the same target. As to the kind of experiment: enhancers of rat Kvbeta2 NADPH turnover – biochemical, NADPH fluorescence, primary screen (AID 623;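 active means NADPH fluorescence slope more negative than the mean of all samples by about 3 SD, 99.7% confidence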;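 further: fluorescence intensity change per second fitted from 20 to 320 s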). As to conditions: Recombinant KvBeta, NADPH fluorescence decrease slope, 10 min; at 10 µM; stronger effect = lower value.
The target in assay [7] is Alpha-2C adrenergic receptor (Homo sapiens) (UniProt P18825). As to the kind of experiment: compounds altering alpha2C-coupled GIRK flux – cell-based, HEK293 alpha2C/GIRK1/2, thallium flux, primary screen (AID 624;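 active means fluorescence slope after compound addition differing from the mean of all screened samples at 99.7% confidence, in either direction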;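 further: slope of fluorescence ratio to pre-addition baseline per second over 15 to 24 s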). As to conditions: thallium flux BTC fluorescence, at 10 µM, actives lie on both sides.
Sequence of Alpha-2C adrenergic receptor (Homo sapiens) (P18825 whole entry, looked up): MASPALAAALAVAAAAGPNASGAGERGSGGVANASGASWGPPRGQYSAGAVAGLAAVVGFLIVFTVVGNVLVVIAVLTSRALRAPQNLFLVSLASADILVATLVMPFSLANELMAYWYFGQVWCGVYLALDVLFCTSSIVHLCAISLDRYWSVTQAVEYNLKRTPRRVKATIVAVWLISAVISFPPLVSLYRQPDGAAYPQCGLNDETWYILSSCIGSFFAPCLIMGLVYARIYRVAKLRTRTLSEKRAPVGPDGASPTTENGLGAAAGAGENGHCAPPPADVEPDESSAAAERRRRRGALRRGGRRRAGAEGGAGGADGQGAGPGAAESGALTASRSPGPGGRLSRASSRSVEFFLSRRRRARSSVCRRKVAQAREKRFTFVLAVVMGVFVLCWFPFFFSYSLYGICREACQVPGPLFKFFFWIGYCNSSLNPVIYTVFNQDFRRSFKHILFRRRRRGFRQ
Assay [8] can be described thus: inhibitors of larval lipid processing in zebrafish, primary screen, whole organism, PED6 fluorescence, gall bladder and intestine (AID 686;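 active means a full or partial loss of lipid-probe fluorescence in the fish gall bladder, intestine or both, judged by eye; inactive means no fluorescence loss, or compound toxic to the fish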;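 further: larvae 5 to 7 days old with five fish per well; signal comes from phospholipase A2 cleavage of quenched PED6 carried via bile; overnight exposure to compound and PED6 before scoring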). As to conditions: Zebrafish larvae PED6 lipid processing, fluorescence scoring; screened at 20 µM (by protocol). The gist of the method:
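Doses: 20 µM single dose. Test system: live zebrafish larvae aged 5-7 days, whole organism. Quantity: five larvae per well. Measured by: By-eye fluorescence microscopy. Reagent: ingested quenched lipid PED6 at 100 nM. Read-out: visual per-well fluorescence inhibition score. Times: overnight exposure of larvae to compound plus PED6.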

A short description of assay [9]: loss of swimming-algae plug formation – whole organism, Chlamydomonas reinhardtii, WT vs cilia-less mutant, absorbance, 96-well, primary screen (AID 463189;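 active means inhibition at or above 50% relative to wild type and mutant plate controls; inactive means inhibition below 50%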;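 further: 0% = wild type cc124 cells in DMSO and 100% = ciliumless bld1 mutant cells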). Particulars: Chlamydomonas reinhardtii gravitaxis, OD600 absorbance, 2 days; at 10 µM; stronger effect = higher value.
[10] abbreviates: measured here: cell density z-score.
Where [11] appears, read: measured here: nuclear c-Myc green intensity z-score.
Setting [12] is: measured here: nuclear pErk red intensity z-score, stronger effect = higher value.

Sequence of Voltage-gated potassium channel subunit beta-2 (Rattus norvegicus) (P62483 whole entry, looked up): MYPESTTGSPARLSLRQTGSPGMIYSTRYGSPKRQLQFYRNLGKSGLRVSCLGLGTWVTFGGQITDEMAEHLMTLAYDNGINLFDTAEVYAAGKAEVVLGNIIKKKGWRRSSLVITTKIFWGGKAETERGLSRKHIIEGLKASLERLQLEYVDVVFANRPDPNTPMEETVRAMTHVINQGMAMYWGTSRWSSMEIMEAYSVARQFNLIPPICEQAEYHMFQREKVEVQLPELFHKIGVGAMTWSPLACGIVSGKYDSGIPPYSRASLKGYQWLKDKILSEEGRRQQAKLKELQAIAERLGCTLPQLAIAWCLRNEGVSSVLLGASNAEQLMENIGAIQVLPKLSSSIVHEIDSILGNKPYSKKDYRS

In the case of `CC1(C)Cc2c(c(N3CCOCC3)nc3snc(N)c23)CO1`, the cell count in [1] stood at 554. Moreover, the inhibition is -1.3% (inactive) in assay [1], -78.1% (inactive) in [2], 1.48% (inactive) in assay [4] and 22.3% (inactive) in assay [9]. The same compound returned a nuclei count in assay [2] of 140%. For the same compound, the values for the z-score in assay [3] (setting [10]), in [3] (setting [11]) and in assay [3] (setting [12]) were 0.144, -0.616 and 0.222, respectively. Moreover, the fluorescence slope in assay [5] is -0.281 (inactive). Besides, in [6], the NADPH fluorescence slope was -1.1e-05 (inactive). Moreover, the slope in [7] is 0.00566 (inactive). Also, the compound was classed as inactive in [8].

In the case of `CC(=NC1CCCC1)c1c(C)[nH]n(-c2nc3ccccc3s2)c1=O`, the cell count in [1] worked out at 573. The inhibition is 3.4% (inactive) in assay [1], 54.6% (inactive) in assay [2], -1.12% (inactive) in assay [4] and 6.63% (inactive) in [9]. This compound registered a nuclei count in assay [2] of 142%. Besides, the values for the z-score in assay [3] (setting [10]), in assay [3] (setting [11]) and in assay [3] (setting [12]) were 0.859, 0.776 and -1.4, respectively. In addition, the fluorescence slope in assay [5] was -0.469 (inactive). For the same compound, the NADPH fluorescence slope in [6] was -0.000261 (inactive). Moreover, in assay [7], the slope is 0.00463 (inactive). Further, the call in [8] was inactive.

For `O=c1c2c3c(sc2n2cnnc2n1Cc1ccccc1)CN(Cc1ccccc1)CC3`, in assay [1], the cell count stood at 620. In addition, the inhibition was -1.6% (inactive) in assay [1], 66.2% (inactive) in [2], 6.04% (inactive) in [4] and 22.4% (inactive) in [9]. The compound further registered a nuclei count in assay [2] of 104%. Further, the z-score was found to be 0.015 in [3] (setting [10]), 0.568 in [3] (setting [11]) and 0.295 in [3] (setting [12]). Further, in assay [5], the fluorescence slope is -0.427 (inactive). Also, the NADPH fluorescence slope in [6] is -1.4e-05 (inactive). In assay [7], the slope was 0.0049 (inactive). Besides, the call in [8] was inactive.

On to `Cc1ccc(N(CC(=O)O)C2SC(=O)NC2=O)cc1` (stereo unspecified), for which the cell count in assay [1] came to 529. Also, the inhibition in assay [1] was -12.4% (inactive); in assay [2], -72.5% (inactive); in assay [4], 18.2% (inactive); in [9], 31.2% (inactive). In assay [2], this compound registered a nuclei count of 142%. Further, the z-score in assay [3] (setting [10]) was 0.0556; in assay [3] (setting [11]), 0.578; in assay [3] (setting [12]), -1.85. For the same compound, in assay [5], the fluorescence slope was -0.507 (inactive). In addition, in [6], the NADPH fluorescence slope was -2.2e-05 (inactive). In addition, in assay [7], the slope is 0.00492 (inactive). Besides, in assay [8], the outcome was inactive.

In the case of `Cc1nc(-c2cn[nH]c2)c2cc(C)oc2n1`, the cell count in [1] is 599. In addition, the inhibition in [1] is -33.9% (inactive); in assay [2], -51.1% (inactive); in assay [4], -2.07% (inactive); in [9] it was -8.8% (inactive). In assay [2], this compound returned a nuclei count of 120%. Besides, the z-score in [3] (setting [10]) was -2.18; in assay [3] (setting [11]), 1.64; in [3] (setting [12]) it was 0.464. In assay [5], the fluorescence slope is -0.491 (inactive). In [6], the NADPH fluorescence slope is -0.00022 (inactive). Besides, the slope in assay [7] is 0.00453 (inactive). Besides, in assay [8], the result was inactive.

For the compound `CCCSc1nc(C)c(CC(=O)OCC)c(=O)[nH]1`, the cell count in assay [1] was 573. The inhibition in assay [1] was -10.2% (inactive); in assay [2] it was -162% (inactive); in assay [4], 1.98% (inactive); in assay [9], 6.42% (inactive). This compound had a nuclei count in assay [2] of 138%. Moreover, the figures for the z-score in assay [3] (setting [10]), in assay [3] (setting [11]) and in assay [3] (setting [12]) were -0.128, -1.19 and 1.09, respectively. Also, in [5], the fluorescence slope was -0.508 (inactive). Further, the NADPH fluorescence slope in assay [6] was -6e-05 (inactive). In addition, in assay [7], the slope is 0.008 (inactive). In addition, the compound was classed as inactive in [8].

On to `CCOC(=O)CSc1nc2ccccc2c(=O)n1C`, for which the cell count in [1] came to 636. Also, the inhibition is -9.5% (inactive) in assay [1], -24.4% (inactive) in assay [2], -5.89% (inactive) in assay [4] and -11.1% (inactive) in assay [9]. Further, the nuclei count in [2] was determined as 170%. For the same compound, the z-score was -0.479 in assay [3] (setting [10]), 1.67 in [3] (setting [11]) and 1.83 in assay [3] (setting [12]). Also, the fluorescence slope in [5] is -0.523 (inactive). In assay [6], the NADPH fluorescence slope is -3.8e-05 (inactive). Besides, the slope in assay [7] is 0.00573 (inactive). In addition, the outcome in assay [8] was inactive.
